Assay results gathered from unrelated publications.
Protocols differ between the studies behind these lines.
Target: Serine/threonine-protein kinase NIM1 (NIM1K, Homo sapiens, UniProt Q8IY84)

SMILES	observed	method	concentration	remaining binding [%]
Nc1ncc2c(n1)-c1c([nH]c3ccc(C#CC4CC4)cc13)CCCC2	binding	competition with immobilised ligand	1 µM	61
CN(C)c1nccc(-c2cnn3ncccc23)n1	binding	–	1 µM	52
O=C(c1ccc(Nc2nccc(-c3cc4ccccc4s3)n2)cc1)N1CCC(N2CCCC2)CC1	binding	competition with immobilised ligand	1 µM	80
COc1ccc2c(c1)O[C@H](c1ccc(OC)c(OC)c1)C[C@@H]2NC(=O)C1(c2ccc3c(c2)OC(F)(F)O3)CC1	cell-free assay	competition with immobilised ligand	1 µM	84
Cc1cnn2ncc(-c3ccnc(N(C)C)n3)c2c1	binding	–	1 µM	92
c1cncc(-c2cccc(Nc3nccc(NC4CCCCC4)n3)c2)c1	binding	competition with immobilised ligand	10 µM	88
F[C@@H]1CCN(c2nccc(-c3cnn4ncccc34)n2)C1	binding	–	1 µM	100
CCN1CCN(Cc2ccc(C(=O)Nc3ccc(C)c(Oc4ccc5c(c4)CC(=O)N5)c3)cc2C(F)(F)F)CC1	binding	competition with immobilised ligand	1 µM	100
Cc1cc(-n2nc(Cc3cc(F)cc(C(F)(F)F)c3)nc2C)ccc1C(N)=O	cell-free assay	competition with immobilised ligand	1 µM	100
COc1ccnn2ncc(-c3ccnc(N(C)C)n3)c12	binding	–	1 µM	100
C[C@@H]1CN(c2cc(-c3nn(C)c4ccc(OC5(C)CC5)cc34)ncn2)C[C@H](C)O1	cell-free assay	competition with immobilised ligand	1 µM	74
O=C(NCCCN1CCOCC1)c1ccc(Nc2ncc(Cl)c(-c3ccc(Cl)s3)n2)cc1	binding	competition with immobilised ligand	1 µM	20
C=CC(=O)N1CCC(C(=O)NCC(=O)N2CCN(c3nc(-c4cnc(N)nc4C(F)F)nc(N4CCOCC4)n3)CC2)CC1	binding	competition with immobilised ligand	1 µM	100
CN(c1nccc(-c2cnn3ncccc23)n1)C1CC1	binding	–	1 µM	100
O=C(Nc1c[nH]nc1C(=O)NC1CCNCC1)c1cc(F)cc(F)c1	binding	competition with immobilised ligand	1 µM	100
O=C(c1ccc(Nc2ncc(Cl)c(-c3ccc(Cl)s3)n2)cc1)N1CCC(N2CCCC2)CC1	binding	competition with immobilised ligand	1 µM	6.3
CCC(=O)N[C@H]1CC[C@@H](C(=O)N(C)c2ccc(-c3nc4ccccc4o3)cc2)C1	cell-free assay	competition with immobilised ligand	1 µM	88
CNC(=O)[C@@H]1CC[C@@H](n2c(-c3ccc4cnccc4c3)nc3ccc(C(=O)NCc4cccc(C(N)=O)c4)cc32)C1	binding	competition with immobilised ligand	1 µM	100
CN(CCCC(F)(F)F)c1nccc(-c2cnn3ncccc23)n1	binding	–	1 µM	100
CO[C@@H](C)c1c(Nc2ccc([C@H](N(C)C(=O)C3CCS(=O)(=O)CC3)C(F)(F)F)cc2)cnc2cc(Cl)nn12	cell-free assay	competition with immobilised ligand	1 µM	79
C[C@@H]1CCN(c2nccc(-c3cnn4ncccc34)n2)C1	binding	–	1 µM	87
O=C(Nc1cccnn1)N1CCC(=Cc2cccc(Oc3ccc(C(F)(F)F)cn3)c2)CC1	cell-free assay	competition with immobilised ligand	1 µM	100
